# Laboratory results reported in ChEMBL document CHEMBL5137109, “Tunable Cysteine-Targeting Electrophilic Heteroaromatic Warheads Induce Ferroptosis” (J Med Chem, 2022).
# The source made the active and inactive calls. No cut-off for these calls is given here.
# Legend:
# HCT-116 = assay: Cytotoxicity against human HCT-116 cells assessed as reduction in cell viability incubated for 3 days by methylene blue staining based analysis; assay type: functional; settings: HCT-116, 72 h
# NCI-H522 [1] = assay: Cytotoxicity against human NCI-H522 cells assessed as reduction in cell viability incubated for 3 days by methylene blue staining based analysis; assay type: functional; settings: NCI-H522, 72 h
# NCI-H522 [2] = assay: Induction of lipid peroxidation in human NCI-H522 cells assessed as increase in C11-BODIPY oxidation at 20 uM incubated for 6 hrs by flow cytometry; assay type: functional, cell-based
# Outline: (§1)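 NCI-H522 cells (~70% density) plated in dishes overnight, then treated with compound or DMSO plus C11-BODIPY 581/591 (1 μM) added at treatment. After 3 h or 6 h, cells washed, trypsinized, resuspended in PBS with 2% FBS and analysed by flow cytometry (preferably 20×10³ cells). Oxidation compared with DMSO treatment.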
# [3] = Selectivity ratio of IC50 for human HCT-116 cells to IC50 for human NCI-H522 cells by methylene blue staining based analysis; assay type: functional
# NCI-H522 [4] = assay: Induction of lipid peroxidation in human NCI-H522 cells assessed as increase in C11-BODIPY oxidation at 5 uM incubated for 3 hrs by flow cytometry; assay type: functional, cell-based; outline: as §1
# NCI-H522 [5] = assay: Cytotoxicity against human NCI-H522 cells assessed as reduction in cell viability incubated for 3 days in presence of ferroptosis inhibitor, liproxstatin-1 by methylene blue staining based analysis; assay type: functional; settings: NCI-H522, 72 h
# Outline: (§2)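 NCI-H522 cells seeded at 25×10³/well (n=3), adhered overnight, then exposed to compound with or without liproxstatin-1 (0.25 μM). After 3 days, methylene blue staining with HCl elution and A668. Results given as % relative to DMSO control, mean ± SD, n=3, one-way ANOVA. Fold change is IC50 (with liproxstatin-1)/IC50 (alone).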
# [6] = Ratio of IC50 for cytotoxicity against human NCI-H522 cells in presence of ferroptosis inhibitor, liproxstatin-1 to IC50 for cytotoxicity against human NCI-H522 cells; assay type: functional
# Outline: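 NCI-H522 cells, 25*10³/well (n=3), plated overnight, treated with compound with or without Liproxstatin-1 (0.25 μM). After 3 days, methylene blue in 50% ethanol fix/stain 30 min RT, dye dissolved in 0.1N HCl, A668. Fold change = IC₅₀ with Liproxstatin-1 / IC₅₀ without.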
# HT-1080 = assay: Cytotoxicity against human HT-1080 cells assessed as reduction in cell viability incubated for 3 days by methylene blue staining based analysis; assay type: functional; settings: HT-1080, 72 h
# MDA-MB-468 = assay: Cytotoxicity against human MDA-MB-468 cells assessed as reduction in cell viability incubated for 3 days by methylene blue staining based analysis; assay type: functional; settings: MDA-MB-468, 72 h
# MDA-MB-231 = assay: Cytotoxicity against human MDA-MB-231 cells assessed as reduction in cell viability incubated for 3 days by methylene blue staining based analysis; assay type: functional; settings: MDA-MB-231, 72 h
# HeLa = assay: Cytotoxicity against human HeLa cells assessed as reduction in cell viability incubated for 3 days by methylene blue staining based analysis; assay type: functional; settings: 72 h
# U2OS = assay: Cytotoxicity against human U2OS cells assessed as reduction in cell viability incubated for 3 days by methylene blue staining based analysis; assay type: functional; settings: 72 h
# [7] = Cytotoxicity against human WI-38 cells assessed as reduction in cell viability incubated for 3 days by methylene blue staining based analysis; assay type: toxicity
# [8] = Cytotoxicity against mouse MEF cells assessed as reduction in cell viability incubated for 3 days by methylene blue staining based analysis; assay type: toxicity
# NCI-H522 [9] = assay: Cytotoxicity against human NCI-H522 cells assessed as time required to cause 50% irreversible cell death treated with compound followed by washing for every 30 mins for 6 hrs by methylene blue staining based analysis; assay type: functional
# Outline: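 NCI-H522 cells, 5*10³/well (n=3), plated overnight, then treated with compound or DMSO. Wells washed immediately after treatment and then at 30-min intervals up to 6 h; last wells not washed. Methylene blue in 50% ethanol fix/stain 30 min RT, dye dissolved in 0.1N HCl, A668. Each point taken as % survival of matching DMSO-treated cells.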
# NCI-H522 [10] = assay: Induction of lipid peroxidation in human NCI-H522 cells assessed as increase in C11-BODIPY oxidation at 40 uM incubated for 6 hrs by flow cytometry; assay type: functional, cell-based; outline: as §1
# NCI-H522 [11] = assay: Induction of lipid peroxidation in human NCI-H522 cells assessed as increase in C11-BODIPY oxidation at 10 uM incubated for 6 hrs by flow cytometry; assay type: functional, cell-based; outline: as §1
# NCI-H522 [12] = assay: Cytotoxicity against human NCI-H522 cells assessed as reduction in cell survival at 2 uM incubated for 3 days in presence of ferroptosis inhibitor, liproxstatin-1 by methylene blue staining based analysis; assay type: functional; settings: time 3.0 day; outline: as §2
# NCI-H522 [13] = assay: Induction of lipid peroxidation in human NCI-H522 cells assessed as increase in C11-BODIPY oxidation at 5 uM incubated for 6 hrs by flow cytometry; assay type: functional, cell-based; outline: as §1
SMILES,IC50 (HCT-116) [µM],IC50 (NCI-H522 [1]) [µM],further results
c1ccc2[se]cnc2c1,> 40,> 40,
C#Cc1nc(C(=O)N2CCN(c3ccc(C(F)(F)F)cc3)CC2)cs1,,0.037,
C#CCNC1CCC(c2csc(C#C)n2)=C1C (configuration not stated),> 40,2.51,Activity (NCI-H522 [2]): Active
C=Cc1csc(Br)n1,> 40,> 40,
Cn1cnc2ccccc21,> 40,> 40,
C#Cc1sc(-c2ccc(F)cc2)nc1C(=O)OCC,> 40,3.53,Ratio IC50 [3]: 11.33; Activity (NCI-H522 [2]): Active
CC#Cc1nc(C(=O)OCC)cs1,> 40,> 40,
C#Cc1nc(C(=O)N2CCN(c3ccc(Cl)cc3)CC2)cs1,,0.028,
C#Cc1nc(C(=O)Nc2ccc(OC)cc2)cs1,8.39,0.67,Ratio IC50 [3]: 12.52; Activity (NCI-H522 [4]): Active
Ic1nc2ccccc2o1,> 40,11.7,Ratio IC50 [3]: 3.41
O=C(CCl)N1CCN(C(c2ccc(Cl)cc2)c2ccc(Cl)cc2)CC1,1.64,0.752,IC50 (NCI-H522 [5]): 3.1 µM; Ratio IC50 [6]: 4.12; IC50 (HT-1080): 0.302 µM; IC50 (MDA-MB-468): 1.75 µM; IC50 (MDA-MB-231): 0.494 µM; IC50 (HeLa): 2.11 µM; IC50 (U2OS): 1.71 µM; IC50 at 3 days [7]: 1.74 µM; IC50 at 3 days [8]: 0.352 µM
C#Cc1nc(/C=C/C(=O)Nc2ccc(Cl)cc2)cs1,23.2,0.37,Ratio IC50 [3]: 62.64; Activity (NCI-H522 [4]): Active
C#Cc1nc(C(=O)N2CCN(c3ccc(F)cc3)CC2)cs1,,0.064,
C#Cc1nc(C(=O)OCC)cs1,> 40,2.67,Ratio IC50 [3]: >14.98; Activity (NCI-H522 [2]): Active
c1ccc2scnc2c1 [BENZO[D]THIAZOLE],> 40,> 40,
N#Cc1nccs1,> 40,> 40,
COC(=O)c1ccc([C@H]2c3[nH]c4ccccc4c3CC(C(=O)OC)N2C(=O)CCl)cc1 (some centres not stated),,,IT50 (NCI-H522 [9]): 1.33 h
C=Cc1nc2ccccc2s1,> 40,> 40,
C#CCNC(=O)c1csc(Br)n1,> 40,> 40,
Cc1onc(C(=O)N2CCN(C(c3ccc(Cl)cc3)c3ccc(Cl)cc3)CC2)c1[N+](=O)[O-],> 1,0.044,IC50 (NCI-H522 [5]): 34.5 µM; Ratio IC50 [6]: 784.431; IC50 (HT-1080): 0.022 µM; IC50 (MDA-MB-468): 0.066 µM; IC50 (MDA-MB-231): 0.02 µM; IC50 (HeLa): 0.253 µM; IC50 (U2OS): 0.822 µM; IC50 at 3 days [7]: 0.06 µM; IC50 at 3 days [8]: 0.016 µM
Cn1c(Br)nc2ccccc21,> 40,> 40,
C#Cc1nc(/C=C/C(=O)N2CCN(C(c3ccc(Cl)cc3)c3ccc(Cl)cc3)CC2)cs1,,0.006,
C#Cc1nc(C(=O)N2CCN(CC)CC2)cs1,,> 1,
c1ccc2ocnc2c1 [BENZO[D]OXAZOLE],> 40,> 40,

SMILES,IC50 (HCT-116) [µM],IC50 (NCI-H522 [1]) [µM],further results
C#Cc1nc2ccccc2n1C,19.4,8.14,Ratio IC50 [3]: 2.37; Activity (NCI-H522 [10]): Active
C#Cc1nc2ccccc2o1,11.6,1.26,Ratio IC50 [3]: 9.12; Activity (NCI-H522 [11]): Active
C#Cc1ncccn1,> 40,> 40,
C#Cc1nccs1,> 40,> 40,
CC#Cc1nc2ccccc2s1,> 40,> 40,
C=Cc1nc(C(=O)OCC)cs1,> 40,> 40,
Cn1c(I)nc2ccccc21,17.5,1.02,Ratio IC50 [3]: 17.16; Activity (NCI-H522 [12]): Active
C#CC(=O)N1CCN(C(c2ccc(Cl)cc2)c2ccc(Cl)cc2)CC1,3.8,1.13,IC50 (NCI-H522 [5]): 2.88 µM; Ratio IC50 [6]: 2.55; IC50 (HT-1080): 0.376 µM; IC50 (MDA-MB-468): 0.065 µM; IC50 (MDA-MB-231): 0.038 µM; IC50 (HeLa): 0.303 µM; IC50 (U2OS): 0.638 µM; IC50 at 3 days [7]: 0.5 µM; IC50 at 3 days [8]: 0.082 µM
C#Cc1ccccn1,> 40,> 40,
Ic1nc2ccccc2s1,> 40,> 40,
C=Cc1sc(-c2ccc(F)cc2)nc1C(=O)OCC,> 40,> 40,
C=Cc1nc2ccccc2o1,> 40,> 40,
Ic1nc2ccccc2[se]1,> 40,> 40,
Brc1nc2ccccc2[se]1,> 40,> 40,
C#Cc1csc(Br)n1,> 40,> 40,
C#Cc1nc(C(=O)Nc2ccc(Cl)cc2)cs1,15.9,0.54,Ratio IC50 [3]: 29.4; Activity (NCI-H522 [13]): Active
C#Cc1nc(C(=O)Nc2ccccc2)cs1,4.88,0.66,Ratio IC50 [3]: 7.39; Activity (NCI-H522 [4]): Active
Brc1nc2ccccc2o1,> 40,> 40,
CC#CC1=Nc2ccccc2C(C)(C)O1,> 40,8.4,Ratio IC50 [3]: >4.76; Activity (NCI-H522 [10]): Active
C=Cc1nc2ccccc2[se]1,> 40,12.2,Ratio IC50 [3]: >3.27
CCOC(=O)c1csc(C#Cc2ccccc2)n1,> 40,> 40,
Brc1nc2ccccc2s1,> 40,> 40,
C#CCNC(=O)c1cscn1,> 40,> 40,
C#CC1=Nc2ccccc2C(C)(C)O1,5.61,0.89,Ratio IC50 [3]: 6.3; Activity (NCI-H522 [13]): Active
